Values after ≈ are worked out from the molar mass of the structure shown. Active and inactive are the calls of the source. No cut-off for these calls is given here.
Tests used:
Type in all cases: functional
Staphylococcus aureus [1] = test: Antibacterial activity against ciprofloxacin susceptible Staphylococcus aureus subsp. aureus ATCC 13709 by broth microdilution method
Method in brief: (§1)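 Broth microdilution per CLSI (NCCLS M7-A5) guidelines; MIC taken as lowest concentration inhibiting visible growth. Strains are ciprofloxacin-susceptible reference strains.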

Streptococcus pneumoniae [2] = test: Antibacterial activity against ciprofloxacin resistant Streptococcus pneumoniae OC5465 by broth microdilution method
Method in brief: (§2)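 MIC determined by broth microdilution following CLSI (formerly NCCLS) M7-A5 guidelines for aerobically growing bacteria. MIC is the lowest compound concentration inhibiting visible growth. Strains are ciprofloxacin-resistant clinical isolates tested within a six-strain abbreviated panel.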

Streptococcus pneumoniae [3] = test: Antibacterial activity against ciprofloxacin susceptible Streptococcus pneumoniae ATCC 49619 by broth microdilution method; method in brief: as §1
Streptococcus pneumoniae [4] = test: Antibacterial activity against ciprofloxacin resistant Streptococcus pneumoniae OC5462 by broth microdilution method; method in brief: as §2
Escherichia coli = test: Antibacterial activity against ciprofloxacin susceptible Escherichia coli ATCC 25922 by broth microdilution method; method in brief: as §1
Streptococcus pneumoniae [5] = test: Antibacterial activity against ciprofloxacin resistant Streptococcus pneumoniae OC5458 by broth microdilution method; method in brief: as §2
Staphylococcus aureus [6] = test: Antimicrobial activity against Staphylococcus aureus subsp. aureus ATCC 13709 infected in sc dosed Swiss Webster mouse treated 1 hr after infection measured fter 3 days; conditions: ATCC 13709, sc
Method in brief: (§3)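 Female Swiss-Webster mice infected ip with S. aureus ATCC13709; test compound given subcutaneously or orally 1 h post-infection; mortality followed for three days; untreated infected mice served as controls.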

Staphylococcus aureus [7] = test: Antimicrobial activity against Staphylococcus aureus subsp. aureus ATCC 13709 infected in po dosed Swiss Webster mouse treated 1 hr after infection measured fter 3 days; conditions: ATCC 13709, po; method in brief: as §3

Compound	MIC (Staphylococcus aureus [1]) [µg/mL]	MIC (Streptococcus pneumoniae [2]) [µg/mL]	MIC (Streptococcus pneumoniae [3]) [µg/mL]	MIC (Streptococcus pneumoniae [4]) [µg/mL]	MIC (Escherichia coli) [µg/mL]	MIC (Streptococcus pneumoniae [5])	ED50 (Staphylococcus aureus [6]) [mg/kg]	ED50 (Staphylococcus aureus [7]) [mg/kg]
C[C@H]1Cn2cc(-c3ccc4c(c3OC(F)F)N(C3CC3)CC(C(=O)O)C4=O)cc2CN1 (stereo not given in full)	0.12 (≈ 0.278 µM)	1 (≈ 2.32 µM)	1 (≈ 2.32 µM)	8 (≈ 18.5 µM)	1 (≈ 2.32 µM)	1 µg/mL (≈ 2.32 µM)		
C[C@H]1COc2c(-c3cc4n(c3)CCNC4)c(F)cc3c2N1CC(C(=O)O)C3=O (stereo not given in full)	0.5 (≈ 1.3 µM)	1 (≈ 2.59 µM)	2 (≈ 5.19 µM)	> 16	> 16	> 16 µg/mL		
C[C@H]1NCCn2cc(-c3ccc4c(c3OC(F)F)N(C3CC3)CC(C(=O)O)C4=O)cc21 (stereo not given in full)	0.5 (≈ 1.16 µM)	4 (≈ 9.27 µM)	1 (≈ 2.32 µM)	16 (≈ 37.1 µM)	4 (≈ 9.27 µM)	8 µg/mL (≈ 18.5 µM)		
C[C@H]1NCCn2cc(-c3cc4c(cc3F)C(=O)C(C(=O)O)CN4C3CC3)cc21 (stereo not given in full)	0.25 (≈ 0.652 µM)	0.25 (≈ 0.652 µM)	1 (≈ 2.61 µM)	16 (≈ 41.7 µM)	4 (≈ 10.4 µM)	8 µg/mL (≈ 20.9 µM)		
C[C@@H]1NCCn2cc(-c3c(F)cc4c(c3OC(F)F)N(C3CC3)CC(C(=O)O)C4=O)cc21 (stereo not given in full)	0.25 (≈ 0.556 µM)	2 (≈ 4.45 µM)	2 (≈ 4.45 µM)	8 (≈ 17.8 µM)	1 (≈ 2.23 µM)	2 µg/mL (≈ 4.45 µM)		
C[C@H]1Cn2cc(-c3nc4c(cc3F)C(=O)C(C(=O)O)CN4c3ccc(F)cc3F)cc2CN1 (stereo not given in full)	0.12 (≈ 0.263 µM)	2 (≈ 4.38 µM)	1 (≈ 2.19 µM)	16 (≈ 35.1 µM)	16 (≈ 35.1 µM)	16 µg/mL (≈ 35.1 µM)		
C[C@@H]1NCCn2cc(-c3ccc4c(c3OC(F)F)N(C3CC3)CC(C(=O)O)C4=O)cc21 (stereo not given in full)	0.5 (≈ 1.16 µM)	2 (≈ 4.64 µM)	1 (≈ 2.32 µM)	16 (≈ 37.1 µM)	4 (≈ 9.27 µM)	4 µg/mL (≈ 9.27 µM)		
COc1c(-c2cc3n(c2)C[C@@H](C)NC3)c(F)cc2c1N(C1CC1)CC(C(=O)O)C2=O (stereo not given in full)	0.25 (≈ 0.605 µM)	0.5 (≈ 1.21 µM)	0.25 (≈ 0.605 µM)	2 (≈ 4.84 µM)	1 (≈ 2.42 µM)	1 µg/mL (≈ 2.42 µM)		
C[C@H]1Cn2cc(-c3nc4c(cc3F)C(=O)C(C(=O)O)CN4C3CC3)cc2CN1 (stereo not given in full)	0.06 (≈ 0.156 µM)	0.25 (≈ 0.65 µM)	0.5 (≈ 1.3 µM)	8 (≈ 20.8 µM)	2 (≈ 5.2 µM)	8 µg/mL (≈ 20.8 µM)		
O=C(O)c1cn(C2CC2)c2cc(N3CCNCC3)c(F)cc2c1=O [CIPROFLOXACIN]	0.12 (≈ 0.362 µM)	> 16	1 (≈ 3.02 µM)	> 16	0.03 (≈ 0.0905 µM)	> 16 µg/mL	1.4	10.8
C[C@H]1Cn2cc(-c3cc4c(cc3F)C(=O)C(C(=O)O)CN4C3CC3)cc2CN1 (stereo not given in full)	0.06 (≈ 0.156 µM)	0.12 (≈ 0.313 µM)	0.5 (≈ 1.3 µM)	4 (≈ 10.4 µM)	2 (≈ 5.22 µM)	2 µg/mL (≈ 5.22 µM)		
C[C@H]1Cn2cc(-c3c(F)cc4c5c3OC[C@H](C)N5CC(C(=O)O)C4=O)cc2CN1 (stereo not given in full)	0.25 (≈ 0.626 µM)	0.5 (≈ 1.25 µM)	1 (≈ 2.5 µM)	8 (≈ 20 µM)	4 (≈ 10 µM)	4 µg/mL (≈ 10 µM)		
O=C(O)C1CN(C2CC2)c2c(ccc(-c3cc4n(c3)CCNC4)c2OC(F)F)C1=O (stereo not given)	0.06 (≈ 0.144 µM)	0.25 (≈ 0.599 µM)	0.5 (≈ 1.2 µM)	8 (≈ 19.2 µM)	1 (≈ 2.4 µM)	inactive		
COc1c(-c2cc3n(c2)CCNC3)c(F)cc2c1N(C1CC1)CC(C(=O)O)C2=O (stereo not given)	0.03 (≈ 0.0751 µM)	0.12 (≈ 0.3 µM)	0.25 (≈ 0.626 µM)	1 (≈ 2.5 µM)	1 (≈ 2.5 µM)	1 µg/mL (≈ 2.5 µM)		
C[C@@H]1NCCn2cc(-c3nc4c(cc3F)C(=O)C(C(=O)O)CN4C3CC3)cc21 (stereo not given in full)	0.5 (≈ 1.3 µM)	1 (≈ 2.6 µM)	1 (≈ 2.6 µM)	8 (≈ 20.8 µM)	8 (≈ 20.8 µM)	8 µg/mL (≈ 20.8 µM)		
C[C@@H]1NCCn2cc(-c3c(F)cc4c5c3OC[C@H](C)N5CC(C(=O)O)C4=O)cc21 (stereo not given in full)	0.25 (≈ 0.626 µM)	0.5 (≈ 1.25 µM)	1 (≈ 2.5 µM)	8 (≈ 20 µM)	4 (≈ 10 µM)	4 µg/mL (≈ 10 µM)		
COc1c(-c2cc3n(c2)CCN[C@@H]3C)c(F)cc2c1N(C1CC1)CC(C(=O)O)C2=O (stereo not given in full)	0.25 (≈ 0.605 µM)	2 (≈ 4.84 µM)	2 (≈ 4.84 µM)	16 (≈ 38.7 µM)	8 (≈ 19.3 µM)	> 16 µg/mL		
C[C@@H]1NCCn2cc(-c3nc4c(cc3F)C(=O)C(C(=O)O)CN4c3ccc(F)cc3F)cc21 (stereo not given in full)	1 (≈ 2.19 µM)	8 (≈ 17.5 µM)	4 (≈ 8.76 µM)	> 16	> 16	> 16 µg/mL		
COc1c(-c2cc3n(c2)CCN[C@H]3C)c(F)cc2c1N(C1CC1)CC(C(=O)O)C2=O (stereo not given in full)	0.12 (≈ 0.29 µM)	0.5 (≈ 1.21 µM)	0.5 (≈ 1.21 µM)	4 (≈ 9.67 µM)	2 (≈ 4.84 µM)	1 µg/mL (≈ 2.42 µM)		
C[C@@H]1NCCn2cc(-c3cc4c(cc3F)C(=O)C(C(=O)O)CN4C3CC3)cc21 (stereo not given in full)	0.25 (≈ 0.652 µM)	0.5 (≈ 1.3 µM)	1 (≈ 2.61 µM)	16 (≈ 41.7 µM)	4 (≈ 10.4 µM)	4 µg/mL (≈ 10.4 µM)		
COc1c(-c2cc3n(c2)C[C@H](C)NC3)c(F)cc2c1N(C1CC1)CC(C(=O)O)C2=O (stereo not given in full)	0.03 (≈ 0.0726 µM)	0.25 (≈ 0.605 µM)	0.12 (≈ 0.29 µM)	1 (≈ 2.42 µM)	0.5 (≈ 1.21 µM)	0.5 µg/mL (≈ 1.21 µM)	< 1.25	4
